Data set [1] has as its system Human immunodeficiency virus 1. Nature of the data set: Antiviral activity against HIV-1 strain IIIB infected in human MT4 cells assessed as protection against virus-induced cytopathicity after 5 days by MTT assay. It counts as functional, organism-based. The settings on record: Human immunodeficiency virus 1, IIIB, MT4, 120 h. On the technique in general: Damage to the host cells serves as the signal in cytopathic effect assays.

Data set [2] concerns Human immunodeficiency virus 1. Description: Antiviral activity against NNRTI-resistant HIV-1 RES056 harboring RT K103N/Y181C mutant infected in human MT4 cells assessed as protection against virus-induced cytopathogenicity after 5 days by MTT assay. The settings on record: Human immunodeficiency virus 1, RES056, MT4, 120 h. The data set is classed as functional, organism-based.

In data set [3] the test system is Human immunodeficiency virus 1. Description: Antiviral activity against HIV-1 harboring RT L100I mutant infected in human MT4 cells assessed as protection against virus-induced cytopathogenicity after 5 days by MTT assay. The data set is classed as functional, organism-based. The settings on record: Human immunodeficiency virus 1, MT4, 120 h.
In data set [4] the test system is Human immunodeficiency virus 1. Nature of the data set: Antiviral activity against HIV-1 harboring RT K103N mutant infected in human MT4 cells assessed as protection against virus-induced cytopathogenicity after 5 days by MTT assay. The data set is classed as functional, organism-based. The conditions noted are these: Human immunodeficiency virus 1, MT4, 120 h.

Data set [5] relates to Human immunodeficiency virus 1. Nature of the data set: Antiviral activity against HIV-1 harboring RT Y181C mutant infected in human MT4 cells assessed as protection against virus-induced cytopathogenicity after 5 days by MTT assay. It counts as functional, organism-based. The settings on record: Human immunodeficiency virus 1, MT4, 120 h.
Data set [6] has as its system Human immunodeficiency virus 1. Description: Antiviral activity against HIV-1 harboring RT Y188L mutant infected in human MT4 cells assessed as protection against virus-induced cytopathogenicity after 5 days by MTT assay. The data set is classed as functional, organism-based. The conditions noted are these: Human immunodeficiency virus 1, MT4, 120 h.
Data set [7] relates to Human immunodeficiency virus 1. Nature of the data set: Antiviral activity against HIV-1 harboring RT E138K mutant infected in human MT4 cells assessed as protection against virus-induced cytopathogenicity after 5 days by MTT assay. The settings on record: Human immunodeficiency virus 1, MT4, 120 h. The data set is classed as functional, organism-based.
In data set [8] the test system is Human immunodeficiency virus 1. Nature of the data set: Antiviral activity against HIV-1 harboring RT F227L/V106A mutant infected in human MT4 cells assessed as protection against virus-induced cytopathogenicity after 5 days by MTT assay. It counts as functional, organism-based. The settings on record: Human immunodeficiency virus 1, MT4, 120 h.
A short description of data set [9]: Tmax in Sprague-Dawley rat at 2 mg/kg, iv. The data set is classed as ADME, organism-based. The settings on record: in vivo. The gist of the method:
(§1)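 Sprague Dawley rats given a single 2 mg/kg intravenous or 20 mg/kg oral dose. Plasma concentration–time profiles followed. PK parameters reported as mean ± SD, n = 3.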

Data set [10] in a line: Tmax in Sprague-Dawley rat at 20 mg/kg, po. It counts as ADME, organism-based. The settings on record: in vivo. The gist of the method: as §1
The nature of data set [11]: Acute toxicity in Kunming mouse assessed as toxic symptoms at 2000 mg/kg, po single dose measured up to 2 weeks. It counts as organism-based. The settings on record: in vivo, 336 h. The method, boiled down: (§2)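 Kunming mice, 20 total, randomly split into two groups: vehicle control (0 mg/kg) or single oral 2000 mg/kg dose on day 1. Animals observed for toxic symptoms and mortality over the following two weeks; body weight tracked and expressed as relative change.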

A short description of data set [12]: Acute toxicity in Kunming mouse assessed as mortality at 2000 mg/kg, po single dose measured up to 2 weeks. It counts as organism-based. The settings on record: in vivo, 336 h. The gist of the method:
as §2

Data set [13] is described as follows: Acute toxicity in Kunming mouse assessed as body weight change at 2000 mg/kg, po single dose measured up to 2 weeks. The data set is classed as organism-based. The conditions noted are these: in vivo, 336 h. The method, boiled down:
as §2

The subject of data set [14] is Human immunodeficiency virus 2. Description: Antiviral activity against HIV-2 ROD infected in human MT4 cells assessed as protection against virus-induced cytopathogenicity after 5 days by MTT assay. The conditions noted are these: Human immunodeficiency virus 2, ROD, MT4, 120 h.

A value given as a limit tells only on which side of the number the result lay.

The term EC50 denotes the concentration needed to bring the measured effect to its halfway point. The Tmax is the time at which the peak concentration occurs.

`Cc1cc(C#N)cc(C)c1Oc1nc(NC2CCN(Cc3ccc(C(N)=O)cc3)CC2)ncc1-c1ccncc1`: the EC50 came to 3.75 nM in data set [1]; 24.4 nM in [2]; 4.26 nM in [3]; 3.79 nM in data set [4]; 6.79 nM in data set [5]; 6.79 nM in data set [6]. The EC50 is 10.9 nM in [7], 10.4 nM in data set [8] and > 36000 nM in data set [14]. Moreover, the Tmax in data set [9] stood at 19.8 min; in [10] it was 60 min. In addition, the Activity result in data set [11], in [12] and in [13] was “Non-Toxic” throughout.

For `Cc1cc(C#N)cc(C)c1Oc1nc(NC2CCN(Cc3ccc(S(C)(=O)=O)cc3)CC2)ncc1-c1ccco1`, the EC50 was found to be 4.52 nM in [1]; 233 nM in data set [2]; 20.4 nM in data set [3]; 5.92 nM in data set [4]; 26.4 nM in data set [5]; 28.8 nM in data set [6]. Further, the EC50 in data set [7] is 27.4 nM; in data set [8] it was 110 nM; in [14] it was > 7460 nM.

Regarding `Cc1cc(C#N)cc(C)c1Oc1nc(NC2CCN(Cc3ccc(S(N)(=O)=O)cc3)CC2)ncc1-c1ccoc1`, the EC50 was determined as 2.51 nM in data set [1]; 161 nM in data set [2]; 13.6 nM in data set [3]; 3 nM in [4]; 9.35 nM in [5]; 15.3 nM in data set [6]. The EC50 in data set [7] turned out to be 13 nM; in [8] it was 63.2 nM.

In the case of `Cc1cc(C#N)cc(C)c1Oc1nc(NC2CCN(Cc3ccc(S(C)(=O)=O)cc3)CC2)ncc1-c1cccs1`, the EC50 is 4.01 nM in [1]; 134 nM in [2]; 8.93 nM in data set [3]; 5.71 nM in [4]; 11.6 nM in data set [5]; 15.4 nM in data set [6]. Further, the EC50 stood at 6.27 nM in data set [7] and 38.4 nM in data set [8].

Turning to `Cc1cc(C#N)cc(C)c1Oc1nc(NC2CCN(Cc3ccc(S(N)(=O)=O)cc3)CC2)ncc1-c1ccsc1`, the EC50 in data set [1] turned out to be 5.09 nM; in data set [2], 209 nM; in [3] it was 15.4 nM; in [4], 4.7 nM; in data set [5], 12.3 nM; in data set [6] it was 30.3 nM. Further, the 50% effective concentration (EC50) in data set [7] was 19.7 nM; in data set [8], 85.3 nM; in [14] it was > 6120 nM.

On to `Cc1cc(C#N)cc(C)c1Oc1nc(NC2CCN(Cc3ccc(C(N)=O)cc3)CC2)ncc1-c1cccs1`, for which the EC50 in data set [1] was determined as 3.34 nM; in data set [2], 115 nM; in data set [3], 14.7 nM; in data set [4], 5.15 nM; in data set [5], 10.2 nM; in [6], 17.9 nM. Moreover, the EC50 in [7] was 8.85 nM; in [8], 75.4 nM.

Turning to `Cc1cc(C#N)cc(C)c1Oc1nc(NC2CCN(Cc3ccc(C(N)=O)cc3)CC2)ncc1-c1ccoc1`, the half-maximal effective concentration (EC50) in [1] amounted to 3.4 nM; in data set [2], 108 nM; in data set [3] it was 10.1 nM; in data set [4], 3.44 nM; in [5] it was 9.81 nM; in data set [6] it was 21.1 nM. Also, the EC50 in data set [7] was 11.2 nM; in data set [8], 307 nM; in data set [14], > 182000 nM.

Turning to `Cc1cc(C#N)cc(C)c1Oc1nc(NC2CCN(Cc3ccc(S(N)(=O)=O)cc3)CC2)ncc1-c1cccs1`, the EC50 in data set [1] came to 4.57 nM; in data set [2], 103 nM; in data set [3], 5.92 nM; in data set [4], 5.39 nM; in data set [5], 10.7 nM; in data set [6], 9.31 nM. Besides, the concentration for a half-maximal effect (EC50) in [7] was 7.71 nM; in [8] it was 30.2 nM; in data set [14], ≥ 33400 nM.

Turning to `Cc1cc(/C=C/C#N)cc(C)c1Oc1nc(NC2CCN(Cc3ccc(S(N)(=O)=O)cc3)CC2)ncc1-c1ccc(F)nc1`, the EC50 in data set [1] was found to be 5.8 nM; in data set [2], 28.2 nM; in data set [3] it was 11.4 nM; in data set [4], 7.5 nM; in data set [5], 15.4 nM; in data set [6], 36.7 nM. Besides, the EC50 was 49.1 nM in data set [7] and 23.1 nM in data set [8].

As for `Cc1cc(C#N)cc(C)c1Oc1nc(NC2CCN(Cc3ccc(C(N)=O)cc3)CC2)ncc1-c1ccccc1`, the EC50 in data set [1] was 5.11 nM; in data set [2] it was 562 nM; in [3] it was 151 nM; in data set [4], 9.15 nM; in data set [5], 28.7 nM; in [6], 30.5 nM. Also, the EC50 was determined as 17.1 nM in data set [7] and 393 nM in data set [8].

Regarding `Cc1cc(C#N)cc(C)c1Oc1nc(NC2CCN(Cc3ccc(S(C)(=O)=O)cc3)CC2)ncc1-c1ccsc1`, the EC50 in data set [1] stood at 4.92 nM; in [2], 253 nM; in data set [3] it was 20.3 nM; in data set [4] it was 4.75 nM; in data set [5], 11.7 nM; in [6], 27.2 nM. Further, the values for the EC50 in data set [7] and in data set [8] were 10.6 nM and 67.5 nM, respectively.

On to `Cc1cc(C#N)cc(C)c1Oc1nc(NC2CCN(Cc3ccc(C(N)=O)cc3)CC2)ncc1-c1ccco1`, for which the EC50 was found to be 5.78 nM in data set [1]; 254 nM in [2]; 38.2 nM in [3]; 3.73 nM in [4]; 14.9 nM in data set [5]; 23.3 nM in data set [6]. Also, the figures for the EC50 in [7] and in data set [8] were 11.9 nM and 161 nM, respectively.

With `Cc1cc(C#N)cc(C)c1Oc1nc(NC2CCN(Cc3ccc(S(N)(=O)=O)cc3)CC2)ncc1-c1ccncc1`, the EC50 was found to be 2.59 nM in data set [1]; 111 nM in data set [2]; 10.6 nM in data set [3]; 2.33 nM in data set [4]; 6.93 nM in data set [5]; 21.4 nM in [6]. The EC50 in [7] came to 8.12 nM; in [8] it was 45.9 nM.

For `Cc1cc(C#N)cc(C)c1Oc1nc(NC2CCN(Cc3ccc(S(N)(=O)=O)cc3)CC2)ncc1-c1ccccc1`, the EC50 in [1] was determined as 5.14 nM; in data set [2], 427 nM; in data set [3], 53.2 nM; in data set [4], 7.74 nM; in data set [5], 26.2 nM; in data set [6], 33.2 nM. The EC50 in data set [7] was 24.5 nM; in [8], 219 nM.

Consider `Cc1cc(C#N)cc(C)c1Oc1nc(NC2CCN(Cc3ccc(S(C)(=O)=O)cc3)CC2)ncc1-c1ccoc1`, for which the EC50 came out at 4.75 nM in data set [1]; 172 nM in data set [2]; 14.8 nM in data set [3]; 4.39 nM in data set [4]; 14.4 nM in [5]; 24.2 nM in data set [6]. Also, the values for the EC50 in data set [7] and in data set [8] were 15.3 nM and 41.5 nM, respectively.

For the compound `Cc1cc(/C=C/C#N)cc(C)c1Oc1nc(NC2CCN(Cc3ccc(S(C)(=O)=O)cc3)CC2)ncc1-c1cccnc1`, the concentration for a half-maximal effect (EC50) in data set [1] came out at 4.57 nM; in data set [2], 22.4 nM; in data set [3], 10.7 nM; in [4], 5.42 nM; in [5] it was 10.3 nM; in [6] it was 22.7 nM. Besides, the EC50 in [7] worked out at 12.2 nM; in data set [8], 13.2 nM.

Consider `Cc1cc(/C=C/C#N)cc(C)c1Oc1nc(NC2CCN(Cc3ccc(S(N)(=O)=O)cc3)CC2)ncc1-c1cccnc1`, for which the EC50 turned out to be 5.04 nM in data set [1]; 25.8 nM in data set [2]; 7.85 nM in data set [3]; 6.25 nM in data set [4]; 9.95 nM in [5]; 25.1 nM in [6]. Further, the results for the EC50 in data set [7] and in [8] were 11.9 nM and 12.2 nM, respectively.

`Cc1cc(C#N)cc(C)c1Oc1nc(NC2CCN(Cc3ccc(C(N)=O)cc3)CC2)ncc1-c1ccsc1`: the EC50 in data set [1] was found to be 4.22 nM; in [2] it was 415 nM; in data set [3] it was 62.6 nM; in [4], 5.52 nM; in data set [5], 26.4 nM; in data set [6] it was 30 nM. Besides, the EC50 in data set [7] was 22 nM; in data set [8], 325 nM.

The values are drawn from ChEMBL document CHEMBL4834412, “2,4,5-Trisubstituted Pyrimidines as Potent HIV-1 NNRTIs: Rational Design, Synthesis, Activity Evaluation, and Crystallographic Studies” (J Med Chem, 2021).
